Results taken from ChEMBL document CHEMBL4052817 (J Med Chem, 2017).
Each block holds one compound with its values, some of them ahead of it.

How the values were obtained:
[1] = target: Indoleamine 2,3-dioxygenase 1 (Mus musculus, UniProt P28776); assay: Inhibition of mouse IDO-1 using tryptophan as substrate after 22 mins by LC-MS/MS method
[2] = Inhibition of dog IDO-1 using tryptophan as substrate after 22 mins by LC-MS/MS method
[3] = Chemical stability in phosphate buffer saline at pH 7.4 assessed as parent compound remaining after 48 hrs; type: physicochemical; conditions: phosphate buffered saline, read-out: Stability
Outline: (§1)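 (R)-enantiomer incubated for 48 h in phosphate-buffered saline (pH 7.4) or in mouse, rat, dog or acidified dog plasma. The (R)-enantiomer remaining and (S)-enantiomer formed were quantified (%) by chiral LC/MS-MS.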

[4] = Metabolic stability in mouse plasma assessed as parent compound remaining after 48 hrs; type: ADME, cell-free; conditions: read-out: Stability
Outline: (§2)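 Active enantiomer incubated 48 h in mouse, dog or rat plasma, or in dog plasma that had been acidified; remaining enantiomer and formed antipode measured by chiral LC/MS-MS.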

[5] = Metabolic stability in dog plasma assessed as parent compound remaining after 48 hrs; type: ADME, cell-free, Canis lupus familiaris; conditions: read-out: Stability; outline: as §2
[6] = Metabolic stability in rat plasma assessed as parent compound remaining after 48 hrs; type: ADME, cell-free; conditions: read-out: Stability; outline: as §2
[7] = Metabolic stability in dog acidified plasma assessed as parent compound remaining after 48 hrs; type: ADME, cell-free, Canis lupus familiaris; conditions: read-out: Stability; outline: as §2
[8] = Fraction unbound in human plasma after 48 hrs; type: ADME, cell-free
[9] = AUC (infinity) in rat at 1 mg/kg, iv; type: ADME, organism-based; parameters: dose 1 mg/kg, time infinity, route intravenous; conditions: in vivo
[10] = AUC (infinity) in dog at 1 mg/kg, iv; type: ADME, organism-based, Canis lupus familiaris; parameters: dose 1 mg/kg, route intravenous, time infinity; conditions: in vivo
[11] = AUC (infinity) in cynomolgus monkey at 1 mg/kg, iv; type: ADME, organism-based, Macaca fascicularis; parameters: dose 1 mg/kg, route intravenous, time infinity; conditions: in vivo
Rattus norvegicus = assay: AUC (infinity) in rat assessed as (S)-3-(5-fluoro-1H-indol-3-yl)pyrrolidine-2,5-dione at 1 mg/kg, iv; type: ADME, organism-based; parameters: dose 1 mg/kg, time infinity, route intravenous; conditions: in vivo
Outline: (§3)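 Pure active (R)-enantiomer given IV at 1 mg/kg to rat, dog and monkey. Exposure (AUCinf) of the (R)- and (S)-enantiomers measured; their AUC ratio reported as an index of in vivo interconversion.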

Canis familiaris = assay: AUC (infinity) in dog assessed as (S)-3-(5-fluoro-1H-indol-3-yl)pyrrolidine-2,5-dione at 1 mg/kg, iv; type: ADME, organism-based, Canis lupus familiaris; parameters: dose 1 mg/kg, route intravenous, time infinity; conditions: in vivo; outline: as §3
Cynomolgus monkey [12] = assay: AUC (infinity) in cynomolgus monkey assessed as (S)-3-(5-fluoro-1H-indol-3-yl)pyrrolidine-2,5-dione at 1 mg/kg, iv; type: ADME, organism-based, Macaca fascicularis; parameters: dose 1 mg/kg, route intravenous, time infinity; conditions: in vivo; outline: as §3
Cynomolgus monkey [13] = assay: Drug metabolism in cynomolgus monkey assessed as (S)-3-(5-fluoro-1H-indol-3-yl)pyrrolidine-2,5-dione formation at 10 mg/kg, po; type: ADME, organism-based, Macaca fascicularis; conditions: in vivo
Outline: (§4)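 (R)-enantiomer or racemate dosed orally at 10 mg/kg to monkeys. Total plasma concentrations of each enantiomer were followed over time.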

[14] = Drug metabolism in human hepatocytes in presence of CYP inhibitor ABT; type: ADME, cell-based, Hepatocyte; conditions: with ABT (CYP inhibitor), read-out: Drug metabolism
[15] = Drug metabolism in human hepatocytes in absence of CYP inhibitor ABT; type: ADME, cell-based, Hepatocyte; conditions: read-out: Drug metabolism
[16] = target: Indoleamine 2,3-dioxygenase 1 (Homo sapiens, UniProt P14902); assay: Inhibition of human recombinant IDO-1 using L-Trp as substrate after 15 mins by PDMAB-based assay
Indoleamine 2,3-dioxygenase 1 (Homo sapiens, UniProt P14902), sequence (P14902 whole entry): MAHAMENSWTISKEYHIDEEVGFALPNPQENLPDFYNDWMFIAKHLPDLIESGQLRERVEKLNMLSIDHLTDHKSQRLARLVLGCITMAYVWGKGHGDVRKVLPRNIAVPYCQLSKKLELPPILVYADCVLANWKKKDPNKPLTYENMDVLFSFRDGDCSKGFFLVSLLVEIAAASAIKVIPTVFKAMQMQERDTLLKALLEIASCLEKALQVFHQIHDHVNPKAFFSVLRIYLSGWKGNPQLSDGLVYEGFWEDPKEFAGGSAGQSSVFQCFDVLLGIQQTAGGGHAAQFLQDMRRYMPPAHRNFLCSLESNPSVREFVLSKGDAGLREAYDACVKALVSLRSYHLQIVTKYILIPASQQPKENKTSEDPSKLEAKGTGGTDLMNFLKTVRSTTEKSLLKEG

[17] = Fraction unbound in human plasma; type: ADME, cell-free
Outline: (§5)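 Racemate incubated with plasma from preclinical species and humans. The unbound fraction of the (R)-enantiomer was determined.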

[18] = Fraction unbound in mouse plasma; type: ADME, cell-free; outline: as §5
[19] = Intrinsic clearance in human microsomes; type: ADME, Microsome
[20] = Intrinsic clearance in mouse microsomes; type: ADME, Microsome
[21] = Apparent permeability across human Caco2 cells; type: ADME, cell-based; conditions: Caco-2
Cytochrome P450 1A2 = target: T1, Cytochrome P450 1A2 (Homo sapiens, UniProt P05177); assay: Inhibition of CYP1A2 (unknown origin); type: ADME
T1 sequence (P05177 whole entry): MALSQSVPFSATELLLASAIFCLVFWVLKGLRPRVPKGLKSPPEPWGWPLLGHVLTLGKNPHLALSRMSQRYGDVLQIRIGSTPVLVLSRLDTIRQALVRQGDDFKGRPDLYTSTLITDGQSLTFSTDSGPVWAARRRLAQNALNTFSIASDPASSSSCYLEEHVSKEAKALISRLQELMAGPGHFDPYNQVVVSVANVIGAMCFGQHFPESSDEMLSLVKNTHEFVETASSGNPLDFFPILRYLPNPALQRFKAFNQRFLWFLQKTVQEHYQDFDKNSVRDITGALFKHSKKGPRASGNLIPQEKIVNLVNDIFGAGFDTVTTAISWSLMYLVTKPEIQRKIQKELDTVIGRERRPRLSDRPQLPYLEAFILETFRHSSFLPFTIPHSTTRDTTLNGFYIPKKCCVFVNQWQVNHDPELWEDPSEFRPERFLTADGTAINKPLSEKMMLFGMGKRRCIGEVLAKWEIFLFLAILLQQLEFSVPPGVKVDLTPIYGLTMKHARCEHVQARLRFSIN

Cytochrome P450 2C9 = Cytochrome P450 2C9 (Homo sapiens, UniProt P11712); assay: Inhibition of CYP2C9 (unknown origin); type: ADME
Cytochrome P450 2C9, sequence (P11712 whole entry): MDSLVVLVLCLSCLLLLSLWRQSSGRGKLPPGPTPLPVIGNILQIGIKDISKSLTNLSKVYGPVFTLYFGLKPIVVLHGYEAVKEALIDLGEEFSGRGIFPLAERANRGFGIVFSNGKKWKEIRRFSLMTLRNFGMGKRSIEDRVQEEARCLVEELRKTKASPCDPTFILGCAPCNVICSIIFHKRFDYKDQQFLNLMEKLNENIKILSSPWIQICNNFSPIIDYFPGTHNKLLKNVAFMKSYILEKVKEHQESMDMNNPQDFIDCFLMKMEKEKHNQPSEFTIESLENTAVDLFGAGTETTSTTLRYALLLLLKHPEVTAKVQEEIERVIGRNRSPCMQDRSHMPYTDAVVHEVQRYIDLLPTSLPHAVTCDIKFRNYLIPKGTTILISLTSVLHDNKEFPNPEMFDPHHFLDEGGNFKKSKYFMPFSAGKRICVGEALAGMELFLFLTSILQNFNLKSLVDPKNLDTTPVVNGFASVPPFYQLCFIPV

Cytochrome P450 2C19 = Cytochrome P450 2C19 (Homo sapiens, UniProt P33261); assay: Inhibition of CYP2C19 (unknown origin); type: ADME
Cytochrome P450 2C19, sequence (P33261 whole entry): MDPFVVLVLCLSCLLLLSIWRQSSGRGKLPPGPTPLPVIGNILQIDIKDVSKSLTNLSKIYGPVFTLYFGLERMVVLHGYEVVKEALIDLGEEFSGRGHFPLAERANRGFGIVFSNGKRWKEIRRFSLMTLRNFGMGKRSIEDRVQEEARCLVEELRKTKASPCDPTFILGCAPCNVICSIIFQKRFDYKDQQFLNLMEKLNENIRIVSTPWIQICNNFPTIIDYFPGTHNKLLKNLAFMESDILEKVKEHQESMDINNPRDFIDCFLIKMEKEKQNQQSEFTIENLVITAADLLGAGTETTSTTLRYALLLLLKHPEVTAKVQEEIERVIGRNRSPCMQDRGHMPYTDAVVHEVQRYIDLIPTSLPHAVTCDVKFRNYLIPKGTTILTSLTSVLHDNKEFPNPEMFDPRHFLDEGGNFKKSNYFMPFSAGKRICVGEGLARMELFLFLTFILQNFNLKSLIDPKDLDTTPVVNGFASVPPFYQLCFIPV

Cytochrome P450 2D6 = Cytochrome P450 2D6 (Homo sapiens, UniProt P10635); assay: Inhibition of CYP2D6 (unknown origin); type: ADME
Cytochrome P450 2D6, sequence (P10635 whole entry): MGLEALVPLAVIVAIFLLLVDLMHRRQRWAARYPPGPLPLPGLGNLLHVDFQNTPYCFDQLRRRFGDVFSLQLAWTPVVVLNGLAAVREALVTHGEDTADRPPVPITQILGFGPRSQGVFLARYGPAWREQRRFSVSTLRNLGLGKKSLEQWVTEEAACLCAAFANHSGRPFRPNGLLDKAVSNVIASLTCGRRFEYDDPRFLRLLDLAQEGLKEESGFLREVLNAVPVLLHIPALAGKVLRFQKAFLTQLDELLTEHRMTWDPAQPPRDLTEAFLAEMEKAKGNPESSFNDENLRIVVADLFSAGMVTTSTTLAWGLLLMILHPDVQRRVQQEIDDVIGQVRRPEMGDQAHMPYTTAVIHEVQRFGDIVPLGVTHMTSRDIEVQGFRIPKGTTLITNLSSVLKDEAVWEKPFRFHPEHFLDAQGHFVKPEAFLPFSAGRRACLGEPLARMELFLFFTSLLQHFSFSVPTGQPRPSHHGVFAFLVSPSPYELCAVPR

Cytochrome P450 3A4 = Cytochrome P450 3A4 (Homo sapiens, UniProt P08684); assay: Inhibition of CYP3A4 (unknown origin); type: ADME
Cytochrome P450 3A4, sequence (P08684 whole entry): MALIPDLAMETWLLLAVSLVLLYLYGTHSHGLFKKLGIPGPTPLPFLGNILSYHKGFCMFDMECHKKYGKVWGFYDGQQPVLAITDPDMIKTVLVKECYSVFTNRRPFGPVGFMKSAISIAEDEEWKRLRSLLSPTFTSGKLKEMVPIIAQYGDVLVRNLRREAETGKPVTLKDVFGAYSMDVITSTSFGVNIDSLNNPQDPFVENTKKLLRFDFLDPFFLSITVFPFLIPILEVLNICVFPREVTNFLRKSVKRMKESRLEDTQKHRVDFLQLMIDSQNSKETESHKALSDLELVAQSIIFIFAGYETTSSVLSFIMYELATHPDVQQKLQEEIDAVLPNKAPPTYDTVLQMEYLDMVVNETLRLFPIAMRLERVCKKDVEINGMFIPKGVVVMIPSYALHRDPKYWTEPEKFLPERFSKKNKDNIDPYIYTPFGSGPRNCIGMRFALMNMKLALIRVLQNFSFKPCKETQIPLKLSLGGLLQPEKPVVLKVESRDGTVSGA

[22] = Clearance in mouse; type: ADME, organism-based; conditions: in vivo
[23] = Volume of distribution at steady state in mouse; type: ADME, organism-based; conditions: in vivo, read-out: Vdss
Outline: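 Single 1 mg/kg IV dose of the racemate to male CD-1 mice (n=3). The plasma active enantiomer was quantified by chiral LC-MS/MS, and Vss was taken from the plasma concentration–time profile.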

[24] = Half life in mouse; type: ADME, organism-based; conditions: in vivo
[25] = Oral bioavailability in mouse at 5 mg/kg; type: ADME, organism-based; conditions: in vivo
[26] = Oral bioavailability in mouse at 30 mg/kg; type: ADME, organism-based; conditions: in vivo
[27] = Efflux ratio of apparent permeability across human Caco2 cells; type: ADME, cell-based; conditions: Caco-2
[28] = Drug level in phosphate buffer saline at pH 7.4 treated with (R)-3-(5-fluoro-1H-indol-3-yl)pyrrolidine-2,5-dione after 48 hrs; outline: as §1
Plasma [29] = assay: Drug level in mouse plasma treated with (R)-3-(5-fluoro-1H-indol-3-yl)pyrrolidine-2,5-dione after 48 hrs; type: ADME, cell-free; outline: as §1
Plasma [30] = assay: Drug level in dog plasma treated with (R)-3-(5-fluoro-1H-indol-3-yl)pyrrolidine-2,5-dione after 48 hrs; type: ADME, cell-free, Canis lupus familiaris; outline: as §1
Plasma [31] = assay: Drug level in rat plasma treated with (R)-3-(5-fluoro-1H-indol-3-yl)pyrrolidine-2,5-dione after 48 hrs; type: ADME, cell-free; outline: as §1
Plasma [32] = assay: Drug level in dog acidified plasma treated with (R)-3-(5-fluoro-1H-indol-3-yl)pyrrolidine-2,5-dione after 48 hrs; type: ADME, cell-free, Canis lupus familiaris; outline: as §1
Cynomolgus monkey [33] = assay: Drug level in cynomolgus monkey treated with (R)-3-(5-fluoro-1H-indol-3-yl)pyrrolidine-2,5-dione at 10 mg/kg, po; type: ADME, organism-based, Macaca fascicularis; conditions: in vivo; outline: as §4

Indoleamine 2,3-dioxygenase 1 (Mus musculus, UniProt P28776), sequence (P28776 whole entry): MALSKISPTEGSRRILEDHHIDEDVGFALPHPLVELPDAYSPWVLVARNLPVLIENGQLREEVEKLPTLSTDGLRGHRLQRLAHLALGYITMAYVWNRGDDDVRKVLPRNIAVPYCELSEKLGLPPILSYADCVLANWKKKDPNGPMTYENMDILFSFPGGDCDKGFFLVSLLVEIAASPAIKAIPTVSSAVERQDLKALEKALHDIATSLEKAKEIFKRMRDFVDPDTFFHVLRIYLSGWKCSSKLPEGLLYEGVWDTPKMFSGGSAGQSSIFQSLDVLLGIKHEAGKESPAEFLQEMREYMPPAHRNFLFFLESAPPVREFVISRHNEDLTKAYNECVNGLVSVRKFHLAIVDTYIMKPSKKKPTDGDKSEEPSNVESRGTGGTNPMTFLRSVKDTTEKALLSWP

SMILES: O=C1C[C@H](c2c[nH]c3ccc(F)cc23)C(=O)N1
IC50 [1]: 7.3 µM
IC50 [2]: 200 nM
remaining at 48 h [3]: 89%
remaining at 48 h [4]: 35%
remaining at 48 h [5]: 30%
remaining at 48 h [6]: 27%
remaining at 48 h [7]: 93.5%
fraction unbound at 48 h [8]: 0.449
AUC(0-inf) [9]: 2270 ng·h/mL
AUC(0-inf) [10]: 696 ng·h/mL
AUC(0-inf) [11]: 6810 ng·h/mL
AUC (Rattus norvegicus): 153 ng·h/mL
AUC (Canis familiaris): 124 ng·h/mL
AUC (Cynomolgus monkey [12]): 3516 ng·h/mL
Drug metabolism (Cynomolgus monkey [13]): Metabolite_Detected
metabolised [14]: 39%
metabolised [15]: 61%

SMILES: O=C1C[C@H](c2c[nH]c3ccccc23)C(=O)N1
fraction unbound [17]: 0.43
fraction unbound [18]: 0.55
clearance [19]: < 10 µL/min/mg
clearance [20]: < 10 µL/min/mg
Papp [21]: 28 ×10⁻⁶ cm/s
IC50 (Cytochrome P450 1A2): > 10 µM
IC50 (Cytochrome P450 2C9): > 10 µM
IC50 (Cytochrome P450 2C19): > 10 µM
IC50 (Cytochrome P450 2D6): > 10 µM
IC50 (Cytochrome P450 3A4): > 10 µM
clearance [22]: 15.6 mL/min/kg
Vd [23]: 1.2 L/kg
half-life [24]: 58.2 min
bioavailability [25]: 63%
bioavailability [26]: 65%
efflux ratio [27]: 0.77

SMILES: O=C1C[C@@H](c2c[nH]c3ccc(F)cc23)C(=O)N1
Drug metabolism [28]: Metabolite detected
Drug metabolism (Plasma [29]): Metabolite_Detected
Drug metabolism (Plasma [30]): Metabolite_Detected
Drug metabolism (Plasma [31]): Metabolite_Detected
Drug metabolism (Plasma [32]): Metabolite_Detected
fraction unbound at 48 h [8]: 0.286
Drug metabolism (Cynomolgus monkey [33]): Metabolite_Detected

SMILES: O=C1CC(c2cccc3ccc(Cl)cc23)C(=O)N1 (centres undefined)
IC50 [16]: > 50 µM

SMILES: COc1ccc2c(C3CC(=O)NC3=O)c[nH]c2c1 (centres undefined)
IC50 [16]: > 50 µM

Next, values leading:

IC50 [16]: 0.83 µM
SMILES: O=C1CC(c2c[nH]c3ccc(Cl)cc23)C(=O)N1 (centres undefined)

IC50 [16]: 9.7 µM
SMILES: O=C1CC(c2c[nH]c3ccc(C(F)(F)F)cc23)C(=O)N1 (centres undefined)

IC50 [16]: 0.58 µM
SMILES: O=C1C[C@H](c2c[nH]c3cc(Cl)c(F)cc23)C(=O)N1

IC50 [16]: > 50 µM
SMILES: O=C1C[C@@H](c2c[nH]c3cc(Cl)c(F)cc23)C(=O)N1

IC50 [16]: 83 µM
SMILES: O=C1C[C@@H](c2c[nH]c3ccccc23)C(=O)N1

IC50 [16]: > 50 µM
SMILES: O=C1CC(c2cccc3cc(Cl)ccc23)C(=O)N1 (centres undefined)

IC50 [16]: 1.2 µM
SMILES: N#Cc1ccc2[nH]cc(C3CC(=O)NC3=O)c2c1 (centres undefined)
